ZTA DNA inh: ZTA (EBV) inhibition in EBNA-1 counter-screen; P03206; ZTA-DNA binding, fluorescence polarization; inhibition, % at 11 µM; 320,000 compounds, 0.15% hits; in the data active = inhibition above about 33%
Target sequence (P03206 whole entry, looked up): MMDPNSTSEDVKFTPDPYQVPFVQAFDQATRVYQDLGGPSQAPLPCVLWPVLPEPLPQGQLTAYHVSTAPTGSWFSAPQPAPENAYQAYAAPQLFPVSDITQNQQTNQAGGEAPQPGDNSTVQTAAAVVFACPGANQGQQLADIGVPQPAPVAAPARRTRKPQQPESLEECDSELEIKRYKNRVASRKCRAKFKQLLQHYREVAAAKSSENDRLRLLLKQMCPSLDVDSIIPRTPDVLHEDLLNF
DNA FID counter: compounds displacing fluorescent DNA intercalator, primary screen, artefact control for HCV NS3 helicase inhibitor project, biochemical, FID fluorescence; DNA fluorescent intercalator displacement; inhibition, % at 7.9 µM; 290,000 compounds, 0.17% hits; AID 1845, 2009; in the data active = inhibition above about 37%;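 also: 0% = vehicle and 100% = reference compound; higher means more ethidium bromide displaced from hairpin DNA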
EBNA-1 inh: EBNA-1 DNA-binding inhibitors, primary screen, biochemical, fluorescence polarization | 300,000 compounds, 0.34% hits | inhibition, % at 14.8 µM; in the data active = inhibition above about 28%
GPR7 antag: GPR7 receptor antagonists, primary screen, cell-based, fluorescence, single concentration. Neuropeptides B/W receptor type 1 (Homo sapiens), P48145. AID 1861, 2009. inhibition, % at 4.4 µM. 290,000 compounds, 1.1% hits. GPR7-expressing cells, fluorescence antagonist assay; in the data active = inhibition above about 16%, passing the limit was not always enough;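 also: cells stimulated with the agonist NPW; 0% = agonist with vehicle and 100% = vehicle without agonist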
Target sequence (P48145 whole entry, looked up): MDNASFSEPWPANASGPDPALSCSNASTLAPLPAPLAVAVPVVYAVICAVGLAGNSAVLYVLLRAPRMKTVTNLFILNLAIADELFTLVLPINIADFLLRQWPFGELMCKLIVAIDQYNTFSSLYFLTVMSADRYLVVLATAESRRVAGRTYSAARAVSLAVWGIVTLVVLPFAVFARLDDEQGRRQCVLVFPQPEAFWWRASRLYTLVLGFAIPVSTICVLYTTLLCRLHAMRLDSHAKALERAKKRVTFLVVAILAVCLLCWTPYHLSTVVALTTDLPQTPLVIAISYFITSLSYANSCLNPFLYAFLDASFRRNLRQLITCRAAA
HCV NS3 hel inh: inhibitors of HCV NS3 helicase, primary screen, biochemical, Cy5 molecular beacon fluorescence. 290,000 compounds, 0.56% hits. inhibition, % at 10.9 µM. AID 1800, 2009. NS3 helicase DNA unwinding. Hepatitis C virus NS3 helicase;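 active = inhibition above the mean of all tested compounds plus 3 SD, set per campaign, cut at about 35% in these data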;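 also: 0% = DMSO wells and 100% = thioflavine S control wells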
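Assay system: hepatitis C virus NS3 helicase domain fragment enzyme. Also added: annealed dual-labelled DNA beacon duplex, ATP-started. Timing: 1 h reaction at 25 °C, ATP-initiated. Technique: Cy5 fluorescence at 0 and 60 min, beacon hairpin quenching. Evaluation: % inhibition of unwinding. Replication: one well per compound.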
GPR7 antag conf: GPR7 receptor antagonists, confirmation, cell-based, fluorescence, single concentration; shares compounds with GPR7 antag; AID 1952, 2009; GPR7-expressing cells, calcium fluorescence antagonist mode; inhibition, % at 4.4 µM; 2,400 compounds, 52% hits; in the data active = inhibition above about 24%;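 also: stimulated with the GPR7 agonist NPW; 0% = agonist plus vehicle and 100% = vehicle alone without agonist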
MCHR1 antag: MCHR1 antagonists in cells, counter-screen for GPR7 antagonist project, cell-based, fluorescence, human; shares compounds with GPR7 antag; MCHR1-expressing cells, fluorescence antagonist assay; inhibition, % at 4.4 µM; 2,400 compounds, 62% hits; AID 2148, 2009; in the data active = inhibition above about 22%;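 also: 0% = vehicle with agonist and 100% = vehicle without agonist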
The depositor's hits bear a star; . = not tested or not shown; ! = not confirmed by another sample. This is a sample that favours compounds with a hit; in the whole collection about 2% have one here.

SMILES	ZTA DNA inh	DNA FID counter	EBNA-1 inh	GPR7 antag	HCV NS3 hel inh	GPR7 antag conf	MCHR1 antag
COc1ccc(-c2cnc(SCC(=O)Nc3ccc4c(c3)OCO4)n2Cc2ccco2)cc1	.	-17	.	22*	-7	42*	68*
COc1cccc(C(=O)Nc2ccc3c(c2)CCCN3C(=O)c2cccs2)c1OC	-8	-41	4	-13	-2	.	.
COc1ccc(C(=O)NC2CC2)cc1OC1CCN(Cc2cc(C)cc(C)c2)CC1	0	13	-2	-4	-6	.	.
CC1Nc2ncnc(N3CCN(c4ccccc4)CC3)c2N(Cc2ccc(Br)cc2)C1=O (stereo unspecified)	-23	.	8	.	.	.	.
COc1cccc(C2CC(c3ccc(Cl)cc3Cl)n3nc(N)nc3N2)c1 (stereo unspecified)	-4	-30	9	27*	-6	11	1
CCOC(=O)N1CCN(C(=O)/C(=C/c2cccs2)NC(=O)c2ccc(OC)c(OC)c2)CC1	3	-42	-6	-3	-3	.	.
Cc1ccc(NCc2nnc(SCC(=O)OC3CCCCC3)o2)c(C)c1	-11	-21	-15	28*	-4	23	23*
O=C(CSc1nnc(-c2ccc(Cl)cc2)n1Cc1ccco1)NCc1ccc2c(c1)OCO2	-9	-32	-7	34*	-3	32*	24*
O=NN(CCc1ccncc1)c1ccc(OCc2ccccc2)cc1	-8	-6	-4	25*	-22	50*	43*
CCCCCC(=O)Nc1cc(N(C)C)nc2ccccc12	-3	16	2	9	-13	.	.
O=C(c1cccc(C(F)(F)F)c1)C1CCCN(Cc2cccn2-c2ncccn2)C1 (stereo unspecified)	-8	15	8	21*	-5	34*	35*
O=C(Nc1ccc(-n2nncc2-c2ccco2)cc1)c1ccc(F)cc1	-8	-12	-8	22*	6	40*	73*
CCOC(=O)CN1C(=O)C(CC)Oc2ccc(Cl)cc21 (stereo unspecified)	6	-8	4	8	-5	.	.
CC(C)CCN1CCN(Cc2cccc3nonc23)CC1CCO (stereo unspecified)	-5	12	4	24*	-2	-2	-2
CCOC(=O)c1ccc(S(=O)(=O)N2CC(=O)Nc3ccccc32)cc1	8	-14	-13	-1	-8	.	.
O=C(N/N=C/c1ccncc1)c1ccccc1OCc1ccc(Br)cc1	-11	-23	3	31*	-14	25*	43*
Clc1cccc(CN2CCSCC2)c1Cl	.	2	.	-20	25	.	.
N=c1n(CCN2CCCC2)c2ccccc2n1CC(O)c1ccco1 (stereo unspecified)	-4	23	-2	-11	-3	.	.
O=C(c1ccccc1)c1ccc(OCC(O)CNCc2ccc(F)cc2)cc1 (stereo unspecified)	.	19	.	16	-58	.	.
Clc1ccc(-c2c[n+](Cc3ccc(Cl)cc3Cl)c3n2CCCCC3)cc1	4	15	-1	23*	-55	26*	27*
O=C1NC(=Nc2ccc(O)cc2)S/C1=C/c1ccco1	2	2	-1	-4	9	.	.
COc1ccc(SCCCn2c(=O)c3c(ncn3C)n(C)c2=O)cc1	2	-28	-6	-5	4	.	.
COc1ccccc1NC(=O)Oc1cccc(OC(=O)c2ccccc2)c1	7	-3	-18	21	3	10	20
O=C(Nc1ccc(Cl)cc1)N1CCCN(Cc2ccc(F)cc2)C1	-3	25	-6	88*	-22	43*	42*
CN(C)CC(CCC(CN(C)C)C(O)(c1ccccc1)c1ccccc1)C(O)(c1ccccc1)c1ccccc1 (stereo unspecified)	.	36	.	53*	-55	61*	68*
SMILES	ZTA DNA inh	DNA FID counter	EBNA-1 inh	GPR7 antag	HCV NS3 hel inh	GPR7 antag conf	MCHR1 antag
Nc1c(C(=O)O)ccc2c1C(=O)c1ccccc1C2=O	-6	-8	4	23*	14	5	3
O=C(Nc1ccc2oc(-c3ccncc3)nc2c1)c1ccccc1	10	0	9	3	-10	.	.
COC(=O)c1ccc(CO/N=C/c2ccc(OC)cc2OC)cc1	4	-21	-18	-21	-7	.	.
COc1ccc(NC(=O)CC2C(=O)N(C)C(=S)N2CCc2ccccc2F)cc1 (stereo unspecified)	-1	-18	-24	-11	-6	.	.
CCOc1cc(/C=C2\NC(=O)NC2=O)ccc1OC(C)C(=O)O (stereo unspecified)	3	-4	-10	32*	10	-16	-8
COc1ccc(CCNC(=O)CN(Cc2ccc(Cl)cc2)S(C)(=O)=O)cc1	.	-31	.	25*	-16	13	13
COc1ccccc1NS(=O)(=O)c1ccc(NC(=O)c2[nH]nc(OC)c2[N+](=O)[O-])cc1	.	-8	.	-14	8	.	.
COc1cccc(NC(=O)CCNC(=O)C2CCN(S(=O)(=O)c3ccc(F)cc3)CC2)c1	-1	-25	0	0	0	.	.
C(=C\c1ccccc1)/CSc1nnc(-c2ccccc2)n1Cc1ccco1	-6	-23	-11	32*	10	41*	64*
C=CCNC(=O)CSc1nc2ccccc2c(=O)n1CCc1ccc(OC)c(OC)c1	.	-38	.	-12	6	.	.
CN(C(=O)COC(=O)c1ccccc1OCc1ccc(F)cc1)C1CCS(=O)(=O)C1 (stereo unspecified)	4	.	.	.	.	.	.
Cn1nc(C(F)(F)F)c(-c2ccccc2)c1NC(=O)c1nccnc1C(=O)O	-7	1	-4	-5	14	.	.
COc1ccc(-c2nnc(SC(C)C(=O)NCc3ccc4c(c3)OCO4)n2Cc2ccco2)cc1 (stereo unspecified)	11	-39	2	48*	17	39*	23*
COc1ccc(C(=O)c2c(C)c3ccccc3n2CC(O)CNC(C)C)cc1 (stereo unspecified)	-2	37*	2	21*	-68	12	18
COc1ccc(/C=C2/CC/C(=C\c3ccc(OC)c(OC)c3OC)C2=O)c(OC)c1OC	-16	-17	-3	23*	5	-1	67*
O=C(NC12CC3CC(CC(C3)C1)C2)OCCNC1CCCCC1	0	25	3	26*	-5	-3	-9
COC(=O)[C@]1(C)N[C@H](c2ccc(-c3ccc(F)cc3)cc2)[C@@H]2C(=O)N(C)C(=O)[C@@H]21	-1	.	6	.	.	.	.
Cc1ccccc1OCC(O)Cn1c(=N)n(CCN2CCOCC2)c2ccccc21 (stereo unspecified)	-7	35	7	33*!	-14	21	26*

High-throughput results: PubChem, The Scripps Research Institute Molecular Screening Center
